# HSF1 inh = HSF1 inhibition. AID 2098. NIH3T3-HGL HSE-luciferase, MG132-induced, luminescence 8 h; hits give low values. activity change, negative = inhibition, % at 7.5 µM (by protocol). 300,000 tested, 0.77% active;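 active = more than half of replicate wells show activity change below -50%, luminescence cut by over half; inconclusive = some wells, but at most half, below -50%; inactive = no replicate well below -50%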;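 also: luciferase reports HSF-1 transcriptional activity via heat shock element; 0% = median of DMSO wells and -100% = zero luminescence signal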
# HKDC1 inhibitor = HKDC1 (human) hexokinase inhibition. Q2TB90. recombinant HKDC1, G6PDH/diaphorase resazurin coupled fluorescence. inhibition, % at 20 µM. 340,000 tested, 0.16% active;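 active = inhibition above about 35% when tested at 20 µM, limit read from the data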;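 also: plate controls were DMSO wells with enzyme for no effect and DMSO wells lacking enzyme for full effect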
# Target sequence (Q2TB90 whole entry, looked up): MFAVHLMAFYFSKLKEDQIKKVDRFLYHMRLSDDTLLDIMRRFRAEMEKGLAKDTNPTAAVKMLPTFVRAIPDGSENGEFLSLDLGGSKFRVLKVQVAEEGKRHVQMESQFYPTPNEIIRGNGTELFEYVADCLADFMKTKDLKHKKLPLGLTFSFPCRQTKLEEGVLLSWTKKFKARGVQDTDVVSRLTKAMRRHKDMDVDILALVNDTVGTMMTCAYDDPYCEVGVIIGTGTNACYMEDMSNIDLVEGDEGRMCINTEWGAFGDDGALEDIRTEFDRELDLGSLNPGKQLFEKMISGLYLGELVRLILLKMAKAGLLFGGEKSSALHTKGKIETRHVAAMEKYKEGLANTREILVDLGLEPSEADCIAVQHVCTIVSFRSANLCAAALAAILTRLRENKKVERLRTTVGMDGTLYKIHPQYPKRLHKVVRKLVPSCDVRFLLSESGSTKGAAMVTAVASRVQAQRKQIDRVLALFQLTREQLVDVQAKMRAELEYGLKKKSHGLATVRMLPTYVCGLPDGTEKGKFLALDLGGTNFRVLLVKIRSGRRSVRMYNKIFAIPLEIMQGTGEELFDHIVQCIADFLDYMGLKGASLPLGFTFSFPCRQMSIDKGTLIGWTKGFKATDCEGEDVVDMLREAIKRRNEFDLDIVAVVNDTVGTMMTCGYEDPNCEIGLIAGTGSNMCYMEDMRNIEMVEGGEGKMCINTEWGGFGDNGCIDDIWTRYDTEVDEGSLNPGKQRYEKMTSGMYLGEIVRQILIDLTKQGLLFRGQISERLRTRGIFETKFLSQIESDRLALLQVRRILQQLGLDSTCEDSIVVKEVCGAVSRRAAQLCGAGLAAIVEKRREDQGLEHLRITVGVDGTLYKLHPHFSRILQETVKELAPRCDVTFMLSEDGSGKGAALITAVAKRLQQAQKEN
#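 test system = in-house recombinant HK5 (HKDC1) enzyme | amount = HKDC1 at 5 µg/mL | control set = DMSO-enzyme wells negative, buffer-substituted wells positive | compound = one dose of 20 µM, 1% DMSO | schedule = reaction time 90 min, room temperature, protected from light | technique = resorufin fluorescence at 613 nm | reagent = glucose with 1 mM ATP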
# HSF-1 act = increases HSF-1 driven luciferase reporter signal; NIH3T3-HGL HSF-1 luciferase reporter, MG132, 8 h; 100% = twice DMSO control signal; activation, % at 9 µM; 300,000 tested, 1.7% active;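 active = mean replicate activation of at least 50% with a set share of replicates each reaching 50%; inconclusive = only one of those two conditions met; inactive = mean below 50% and too few replicates reaching it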;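 also: 0% = median of the neutral control wells and 100% = twice that signal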
# HSP90 refold inh = blocks HSP90-mediated luciferase refolding in reticulocyte lysate. Rabbit reticulocyte lysate, luciferase refolding luminescence, 3 h. inhibition, % at 5.6 µM. 290,000 tested, 0.91% active. AID 1789;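 active = inhibition above the screen-wide mean plus 3 SD, computed separately per campaign, cut at about 16% in these data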;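 also: 0% = DMSO wells and 100% = 60 µM geldanamycin wells; inhibitors lower the luminescence because luciferase stays unfolded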
# Tb hexokinase = T. brucei hexokinase 1 inhibition | inhibition, % at 10 µM | 220,000 tested, 0.11% active | recombinant TbHK1, G6PDH-coupled NADH A340;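 active = inhibition of 50% or more in the single-dose primary screen; inactive = inhibition below 50%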
# Hsp70 act = switches on Hsp70 transcription; HeLa Hsp70 promoter luciferase reporter, luminescence; scaled: vehicle 0, proteasome-inhibitor control 100%; activation, % at 10 µM; 200,000 tested, 0.04% active; AID 1203;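 active = activation above the mean across all tested compounds plus 3 SD, cutoff set per campaign, cut at about 5.5% in these data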;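 also: 100% = MG132 at 30 µM as the positive control and 0% = DMSO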
# Numbers without * were called inactive; ? = inconclusive; . = not tested or not shown. Sampled rows, rich in hits. Any-hit rate of the full collection: about 3.1%.
SMILES,HSF1 inh,HKDC1 inhibitor,HSF-1 act,HSP90 refold inh,Tb hexokinase,Hsp70 act
COc1cccc(Nc2nc(Nc3ccc(Cl)c(C(=O)O)c3)nc(C)c2[N+](=O)[O-])c1,.,1,.,.,.,.
COCCCNCCOc1ccc(C)cc1[N+](=O)[O-],44,-1,59*,1,12,0
CCC(c1nnnn1CCc1ccccc1)N(Cc1ccco1)Cc1cc2cc(C)cc(C)c2[nH]c1=O (centres undefined),27,2,58*,3,-5,0
Cc1ccc(C2CN=NC23CCc2ccccc2C3=O)cc1 (centres undefined),5,23,12,17*,0,0
Cc1ccc(C(=O)/C=C/c2ccccc2[N+](=O)[O-])cc1,91,16,135*,-2,-1,0
Fc1cccc(/C=N/NC(=S)Nc2ccccc2Cl)c1,52,0,87*,3,-15,0
CCOC(=O)Cc1csc(NC(=O)C(NC(=O)C2CCC(C)CC2)C(C)C)n1 (centres undefined),3,0,22,-1,.,.
O=C(CCN1C(=O)/C(=C/c2cccs2)SC1=S)Nc1ccccc1O,43,-5,69*,-1,.,.
O=C1NCCOC(=O)[C@@H](Cc2ccc(F)cc2)C/C=C\C[C@@H]1CC(=O)N(CCO)Cc1ccccc1,.,-7,.,.,.,.
COc1ccccc1Oc1ccc2c(c1)C(=O)N(c1ccc(Br)c3cccnc13)C2=O,-75*,-6,-81,-1,-10,0
CCN(CC)S(=O)(=O)c1ccc(N2CCc3ccccc3C2)nc1,54,0,73*,2,.,.
c1ccc(CSc2nc3ccccc3[nH]2)cc1,35,-3,?,3,-5,.
CCOC(=O)N1CCN(C(=O)CS(=O)Cc2nc(-c3ccc(OC)c(OC)c3)oc2C)CC1 (centres undefined),-4,-4,8,-2,.,.
COc1cc(SC)ccc1C(=O)Nc1ncc(Cl)cc1Cl,18,-2,63*,5,-1,0
C/C(=N\NC(=O)c1csc(C)c1C)c1ccc(C)s1,3,0,-14,-4,-20,0
COCCNC(=O)c1noc2c1CCc1cc(OC)ccc1-2,47,-6,77*,3,-2,0
COc1cc(NC(=O)CN2C(=O)CSc3ccc(S(=O)(=O)N4CCCC4)cc32)cc(OC)c1,4,-6,0,4,.,.
COc1ccc(-c2ncc3ccccn23)cc1OC,8,-4,26,-5,-6,0
CCOC(=O)CN1C(=O)C(=O)N(Cc2ccccc2F)C1=O,0,-6,1,2,.,.
c1ccc(SCc2cc(-c3ccccc3)no2)cc1,46,-5,67*,-5,2,0
Cc1ccc(C)c(NC(=O)CN(C)C(=O)c2cc3ccccc3oc2=O)c1,.,3,.,.,.,.
Cc1nc([N+](=O)[O-])c(Sc2nc3ccccc3n2C)n1Cc1ccccc1,53,30,79*,-1,-4,0
CC1CCc2c(sc(NC(=S)NC(=O)c3ccccc3)c2C#N)C1 (centres undefined),33,-1,59*,1,-17,.
COc1ccc(C(=O)Nc2nnc(Cc3ccc(OC)c(OC)c3)s2)cc1,4,-5,15,-4,.,.
CCN1C(=O)[C@H]2[C@@H](c3ccc(-c4ccc(C(C)=O)cc4)cc3)N3CCCC[C@@]3(C(=O)OC)[C@H]2C1=O,2,7,-11,.,.,.
SMILES,HSF1 inh,HKDC1 inhibitor,HSF-1 act,HSP90 refold inh,Tb hexokinase,Hsp70 act
Cn1nccc1C(=O)Nc1sc2c(c1C(N)=O)CCCC2,13,-3,3,-1,-14,1
Cc1ccc(C(=O)NC(=C(Cl)Cl)S(=O)(=O)c2ccc(C)cc2)cc1,21,-3,28,-2,24,0
C=CCSc1nnc(-c2ccc(Cl)cc2Cl)o1,28,-3,57*,0,5,0
COc1ccc(-c2nc3scc(-c4ccc(OC)c(OC)c4)c3c(=O)o2)cc1,5,-7,20,0,-32,0
O=C(CCCCCCCC(=O)c1ccccc1)c1ccccc1,8,2,6,1,7,0
O=C(CNCCc1ccc(F)cc1)Nc1cc(F)ccc1F,-60*,-2,-69,-1,.,.
Cc1cc(C)nc(NC(=O)Nc2ccc3c(c2)OCO3)c1,29,-7,65*,-1,-12,0
CC(C)c1ccc(NC2(C#N)C(=O)Nc3ccccc32)cc1 (centres undefined),-61*,8,-67,-4,2,0
CCOc1ccc(CCNC(=O)c2cc3c(s2)CS(=O)(=O)C3)cc1OCC,-2,-15,1,2,.,.
Cc1ccc(NC2=C(NC(=O)c3ccccc3)C(=O)c3ccccc3C2=O)cc1Cl,23,27,48,8,-3,0
Cc1cc(C(=O)Nc2ccc3ccccc3c2)oc1C,14,9,39,7,.,.
N#Cc1ccccc1CSc1nnc(-c2ccncc2)o1,25,1,60*,3,.,.
CN(CC(=O)Nc1cccc(S(=O)(=O)NC2=NCCC2)c1)Cc1ccccc1Cl,.,-1,.,.,.,.
CCOC(=O)c1c2c(n(Cc3ccccc3)c1C)C(=O)C(=O)c1ccccc1-2,99*,25,99*,.,.,.
Cc1ccccc1OCC(=O)Nc1ccc2c(c1)C(=O)N(CCC(=O)O)C2=O,-51*,-4,-64,-1,.,.
O=C(O)c1cccc(NC(=O)c2ccc(COc3ccc(Cl)cc3)cc2)c1,31,1,39,0,.,.
Cc1oc2ccc(OCc3c(F)cccc3Cl)cc2c1C(=O)O,-57*,-3,-66,3,-6,.
COc1ccc(NC(=O)c2sccc2C)c([N+](=O)[O-])c1,43,-5,74*,-1,-8,0
C[C@@H]1C(=O)N(c2ccccc2)[C@@H]1c1ccncc1,.,20,.,.,.,.
Cc1ccc2cc(CN(Cc3nnnn3Cc3ccco3)CC3CCCO3)c(=O)[nH]c2c1C (centres undefined),-12,1,2,2,-8,0
Cc1cccc(N=C2CCCC2C(=O)Nc2cccc(C)c2C)c1C (centres undefined),.,-2,.,.,.,.
N=C1S/C(=C\c2ccco2)C(=O)N1c1nccs1,113,-4,98*,2,-1,0
CC(C)(C)c1nc2ccccc2c2nnc(SCC(=O)NCc3ccco3)n12,1,-3,3,0,8,0
CCc1nnc(NC(=O)C2Cc3ccccc3CN2S(=O)(=O)c2ccc(C)cc2)s1 (centres undefined),25,5,58*,-3,-3,0
CCOC(=O)c1sc(=NC(=O)c2ccccc2)n(C)c1C,14,-6,61*,-8,-35,0
Cc1ccccc1NS(=O)(=O)c1ccc(C(=O)N2CCN(S(=O)(=O)c3ccccc3)CC2)cc1,-4,0,-4,.,.,.
Cc1cc(/C=N/Nc2ccc([N+](=O)[O-])cn2)c(C)n1-c1ccc(C(=O)O)cc1,7,-6,-1,0,-4,0
CCCCOc1ccc2c(c1)C(=O)c1cc(O)ccc1-2,39,-5,64*,-4,10,0
CCCOC(=O)c1ccc(-c2ccc(C=O)o2)cc1,29,2,66*,36*,-28,0
COc1ccc(F)cc1S(=O)(=O)Nc1cc2c3c(c1)CCN3C(=O)CC2,5,2,-3,.,.,.

# Screening results from PubChem BioAssay.
